Here are results for 30 compounds from ChEMBL document CHEMBL1125654, “New inhibitors of human renin that contain novel replacements at the P2 site” (J Med Chem, 1991).

Molecules are shown by their SMILES.

Series [1] addresses T1, Renin (Homo sapiens, UniProt P00797).
T1 sequence (P00797 whole entry): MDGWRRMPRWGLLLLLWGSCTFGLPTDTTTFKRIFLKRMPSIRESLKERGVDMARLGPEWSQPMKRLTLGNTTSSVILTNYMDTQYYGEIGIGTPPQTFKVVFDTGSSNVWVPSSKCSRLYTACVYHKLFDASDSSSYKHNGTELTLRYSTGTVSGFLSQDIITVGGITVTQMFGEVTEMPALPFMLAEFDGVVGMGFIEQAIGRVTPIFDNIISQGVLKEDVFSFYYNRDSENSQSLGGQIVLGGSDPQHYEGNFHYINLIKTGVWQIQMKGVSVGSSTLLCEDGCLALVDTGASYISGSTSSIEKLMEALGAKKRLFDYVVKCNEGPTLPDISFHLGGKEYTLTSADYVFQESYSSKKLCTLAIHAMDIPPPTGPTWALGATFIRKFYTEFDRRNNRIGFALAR
The series is described as follows: Inhibitory activity against monkey plasma renin. The conditions noted are these: target entry is the homologue from another species. The format is cell-free, Cercopithecidae. In a few lines: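 Plasma from salt-depleted, furosemide-treated monkeys (native renin and angiotensinogen) incubated with maleate buffer (pH 6.0), PMSF and inhibitor in DMSO for 60 min at 37 °C. Plasma renin activity was 3–8 ng AI/mL per h. Percent inhibition was taken vs DMSO vehicle tubes, and IC50 from six concentrations by nonlinear regression.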

Series [2] deals with T1, Renin. Description: Inhibitory activity against human plasma renin. The format is cell-free.
The nature of series [3]: Partition coefficient (logD7.4). The settings on record: octanol/water.

For `CC(C)CC(NC(=O)C[C@H](O)C(CC(C)C)NC(=O)C(CCCCNC(=N)N[N+](=O)[O-])NC(=O)C(Cc1cccc2ccccc12)Cc1cccc2ccccc12)C(=O)NCc1ccccc1` (stereo partly drawn), the IC50 was 49 nM at Renin [1] and 15 nM against Renin [2]. Besides, in series [3] (pH 7.4), the logD is 5.51.

On to `CCC(C)CNC(=O)C[C@H](O)C(CC(C)C)NC(=O)C(CCCCNC(N)=O)NC(=O)C(Cc1cccc2ccccc12)Cc1cccc2ccccc12` (stereo partly drawn), for which the concentration for half-maximal inhibition (IC50) is 89 nM at Renin [1] and 50 nM against Renin [2]. This compound showed a logD in series [3] (pH 7.4, logD) of 5.31.

Take `CC(C)CC(NC(=O)C(CCCC/N=C(/N)N[N+](=O)[O-])NC(=O)C(CC(=O)N1CCOCC1)Cc1cccc2ccccc12)[C@@H](O)CC(=O)N1CCOC(CCN)C1` (stereo partly drawn): the midpoint of inhibition at Renin [1], the IC50, lay at 395 nM. Besides, the logD in series [3] (pH 7.4) is 1.95.

In the case of `CCC(C)CNC(=O)C[C@H](O)C(CC(C)C)NC(=O)C(CCCn1cccc1)NC(=O)C(Cc1cccc2ccccc12)Cc1cccc2ccccc12` (stereo partly drawn), the IC50 was found to be 390 nM against Renin [1] and 540 nM on Renin [2]. This compound also registered a logD in series [3] (pH 7.4, logD) of 7.09.

`CCC(C)CNC(=O)C[C@H](O)C(CC(C)C)NC(=O)C(CCNC(=S)NC)NC(=O)C(Cc1cccc2ccccc12)Cc1cccc2ccccc12` (stereo partly drawn): the IC50 against Renin [1] was 2490 nM; at Renin [2] it was 9350 nM. In series [3] (pH 7.4, logD), this compound showed a logD of 5.7.

Consider `CC(=O)NCC#CCC(NC(=O)C(Cc1ccccc1)NS(=O)(=O)N1CCOCC1)C(=O)NC(CC1CCCCC1)[C@@H](O)CC(=O)N1CCOC(CCN)C1` (stereo partly drawn), for which the IC50 against Renin [1] is 0.5 nM. In addition, the logD in series [3] (pH 7.4, logD) was determined as 2.12.

In the case of `CCC(C)CNC(=O)C[C@H](O)C(CC(C)C)NC(=O)C(CCCCCNC(=S)NC)NC(=O)C(Cc1cccc2ccccc12)Cc1cccc2ccccc12` (stereo partly drawn), the IC50 stood at 39 nM on Renin [1] and 40 nM at Renin [2]. The compound further gave a logD in series [3] (pH 7.4, logD) of 5.41.

Turning to `CCC(C)CNC(=O)C[C@H](O)C(CC(C)C)NC(=O)C(CC#CCNC(C)=O)NC(=O)C(Cc1cccc2ccccc12)Cc1cccc2ccccc12` (stereo in doubt; 55b), the IC50 at Renin [1] worked out at 41 nM; at Renin [2], 29 nM. Further, in series [3] (pH 7.4), the logD is listed as 5.06.

As to `CCC(C)CNC(=O)C[C@H](O)C(CC(C)C)NC(=O)C(CCCCn1cccc1)NC(=O)C(Cc1cccc2ccccc12)Cc1cccc2ccccc12` (stereo partly drawn), the IC50 on Renin [1] stood at 144 nM; at Renin [2], 87 nM. The compound further registered a logD in series [3] (pH 7.4, logD) of 7.21.

On Renin [1], `N=C(NCC#CCC(NC(=O)C(Cc1cccc2ccccc12)Cc1cccc2ccccc12)C(=O)NC(CC1CCCCC1)[C@@H](O)CC(=O)N1CCOC(CCN)C1)N[N+](=O)[O-]` (stereo partly drawn) had an IC50 of 12 nM. In addition, in series [3] (pH 7.4), the logD turned out to be 4.73.

With `CCC(C)CNC(=O)C[C@H](O)C(CC(C)C)NC(=O)C(C/C=C\CNC(C)=O)NC(=O)C(Cc1cccc2ccccc12)Cc1cccc2ccccc12` (stereo partly drawn), the IC50 against Renin [1] came to 100 nM. The compound further displayed a logD in series [3] (pH 7.4, logD) of 5.56.

Consider `CCC(C)CNC(=O)C[C@H](O)C(CC(C)C)NC(=O)C(CCCCNC(=NC#N)SC)NC(=O)C(Cc1cccc2ccccc12)Cc1cccc2ccccc12` (stereo partly drawn), for which the IC50 was found to be 41 nM against Renin [1] and 19 nM at Renin [2]. The same compound gave a pH-dependent lipophilicity (logD) in series [3] (pH 7.4, logD) of 5.51.

As to `CC(C)CC(NC(=O)C[C@H](O)C(CC(C)C)NC(=O)C(CCCCNC(=O)OCc1ccccc1)NC(=O)C(Cc1cccc2ccccc12)Cc1cccc2ccccc12)C(=O)NCc1ccccc1` (stereo partly drawn), the IC50 is 8000 nM at Renin [1] and 2900 nM against Renin [2]. This compound had a logD in series [3] (pH 7.4, logD) of 7.69.

Regarding `NCCC1CN(C(=O)C[C@H](O)C(CC2CCCCC2)NC(=O)C(CC#CCNC=O)NC(=O)C(Cc2cccc3ccccc23)Cc2cccc3ccccc23)CCO1` (stereo partly drawn), the half-maximal inhibitory concentration (IC50) at Renin [1] worked out at 8.7 nM. This compound also showed a logD in series [3] (pH 7.4, logD) of 5.44.

As to `CNC(=S)NCCCCC(NC(=O)C(Cc1ccccc1)S(=O)(=O)C(C)(C)C)C(=O)NC(CC1CCCCC1)[C@@H](O)CC(=O)N1CCOC(CCN)C1` (stereo partly drawn), on Renin [1], the IC50 amounted to 27 nM. In series [3] (pH 7.4, logD), this compound showed a log distribution coefficient (logD) of 2.64.

With `CCC(C)CNC(=O)C[C@H](O)C(CC(C)C)NC(=O)C(CCCCNC(=S)Nc1ccccc1)NC(=O)C(Cc1cccc2ccccc12)Cc1cccc2ccccc12` (stereo partly drawn), the IC50 at Renin [1] came out at 138 nM; on Renin [2] it was 58 nM. The compound further had a logD in series [3] (pH 7.4, logD) of 6.6.

As to `CCC(C)CNC(=O)C[C@H](O)C(CC(C)C)NC(=O)C(Cc1cnc[nH]1)NC(=O)C(Cc1cccc2ccccc12)Cc1cccc2ccccc12` (stereo partly drawn), the IC50 stood at 85 nM against Renin [1] and 61 nM at Renin [2].

Regarding `CNC(=S)NCCCCC(NC(=O)C(Cc1cccc2ccccc12)Cc1cccc2ccccc12)C(=O)NC(CC(C)C)[C@@H](O)CC(=O)N(C)OC` (stereo partly drawn), at Renin [1], the IC50 worked out at 10600 nM. In addition, the logD in series [3] (pH 7.4, logD) is 4.83.

In the case of `C/N=C(\S)NCCCCC(NC(=O)C(CC(=O)N1CCOCC1)Cc1cccc2ccccc12)C(=O)NC(CC1CCCCC1)[C@@H](O)CC(=O)N1CCOC(CCN)C1` (stereo partly drawn), the IC50 stood at 36 nM on Renin [1] and 20 nM at Renin [2]. The logD in series [3] (pH 7.4, logD) is 1.68.

For the compound `CC(C)CC(NC(=O)C(CCCCNC(=O)OCc1ccccc1)NC(=O)C(Cc1ccccc1)NS(=O)(=O)N1CCOCC1)C(=O)C(F)(F)C(=O)N1CCOC(CCN)C1` (stereo not drawn), the IC50 against Renin [1] amounted to 3.3 nM. The log distribution coefficient (logD) in series [3] (pH 7.4, logD) is 2.32.

Consider `CCC(C)CNC(=O)C[C@H](O)C(CC(C)C)NC(=O)C(CCCCNC(C)=O)NC(=O)C(Cc1cccc2ccccc12)Cc1cccc2ccccc12` (stereo partly drawn), for which the IC50 amounted to 36 nM against Renin [1] and 6.2 nM on Renin [2]. The logD in series [3] (pH 7.4, logD) turned out to be 4.38.

`CC(C)(C)OC(=O)NCC#CCC(NC(=O)C(Cc1ccccc1)NS(=O)(=O)N1CCOCC1)C(=O)NC(CC1CCCCC1)[C@@H](O)CC(=O)N1CCOC(CCN)C1` (stereo in doubt; 61a) registered an IC50 against Renin [1] of 11 nM. The compound also showed a logD in series [3] (pH 7.4) of 3.96.

Turning to `CCC(C)CNC(=O)C[C@H](O)C(CC(C)C)NC(=O)C(C/C=C/C/N=C(/S)NC)NC(=O)C(Cc1cccc2ccccc12)Cc1cccc2ccccc12` (stereo partly drawn), the values for the IC50 against Renin [1] and on Renin [2] were 26 nM and 41 nM, respectively. Besides, in series [3] (pH 7.4, logD), the pH-dependent lipophilicity (logD) worked out at 5.23.

With `CC(C)(C)OC(=O)NCC#CCC(NC(=O)C(Cc1ccccc1)NS(=O)(=O)N1CCOCC1)C(=O)NC(CC1CCCCC1)[C@@H](O)CC(=O)N1CCOC(CCN)C1` (stereo in doubt; 61b), it took 700 nM to reach half-maximal inhibition on Renin [1] (IC50). Further, the logD in series [3] (pH 7.4, logD) turned out to be 3.13.

Regarding `CNC(=S)NCC#CCC(NC(=O)C(Cc1cccc2ccccc12)Cc1cccc2ccccc12)C(=O)NC(CC1CCCCC1)[C@@H](O)CC(=O)N1CCOC(CCN)C1` (stereo partly drawn), the IC50 at Renin [1] came out at 48 nM. In series [3] (pH 7.4, logD), this compound came in with a pH-dependent lipophilicity (logD) of 5.46.

On Renin [1], `C/N=C(\S)NCC#CCC(NC(=O)C(Cc1ccccc1)NS(=O)(=O)N1CCOCC1)C(=O)NC(CC1CCCCC1)[C@@H](O)CC(=O)N1CCOC(CCN)C1` (stereo partly drawn) returned an IC50 of 3.3 nM. Also, the logD in series [3] (pH 7.4, logD) is 2.9.

`CS/C(=N\CCCCC(NC(=O)C(Cc1cccc2ccccc12)Cc1cccc2ccccc12)C(=O)NC(CC(C)C)[C@@H](O)CC(=O)N1CCOC(CCN)C1)NC#N` (stereo partly drawn) returned an IC50 against Renin [1] of 90 nM. The logD in series [3] (pH 7.4, logD) was 4.67.

`C/N=C(\S)NCCCCC(NC(=O)C(Cc1ccccc1)NS(=O)(=O)N1CCOCC1)C(=O)NC(CC1CCCCC1)[C@H](O)C(F)(F)C(=O)N1CCOC(CCN)C1` (stereo partly drawn) gave an IC50 against Renin [1] of 2.3 nM. This compound also returned a logD in series [3] (pH 7.4, logD) of 2.93.

As for `CS/C(=N\CCCCC(NC(=O)C(CC(=O)N1CCOCC1)Cc1cccc2ccccc12)C(=O)NC(CC(C)C)[C@@H](O)CC(=O)N1CCOC(CCN)C1)NC#N` (stereo partly drawn), inhibition against Renin [1] was half-maximal at 350 nM (IC50). Also, the logD in series [3] (pH 7.4, logD) worked out at 1.68.

On Renin [1], `CNC(=S)NCCCCC(NC(=O)C(Cc1cccc2ccccc12)Cc1cccc2ccccc12)C(=O)NC(CC(C)C)[C@@H](O)C(F)(F)C(=O)N1CCOC(CCN)C1` (stereo partly drawn) had an IC50 of 350 nM. The compound also registered a logD in series [3] (pH 7.4, logD) of 5.5.
